According to ChEMBL document CHEMBL4251750, “Structural Insights of Benzenesulfonamide Analogues as NLRP3 Inflammasome Inhibitors: Design, Synthesis, and Biological Characterization” (J Med Chem, 2018):
Active and inactive are the calls of the source. No cut-off for these calls is given here.

Legend:
[1] = target: T1, NACHT, LRR and PYD domains-containing protein 3 (Mus musculus, UniProt Q8R4B8); assay: Inhibition of NLRP3 in mouse J774A.1 cells assessed as reduction in LPS-stimulated IL-1beta levels pre-incubated with LPS for 4.5 hrs followed by incubation for 30 mins in presence of ATP and measured after 30 mins by ELISA; type: cell-based
T1 sequence (Q8R4B8 whole entry, the tested form may be a part): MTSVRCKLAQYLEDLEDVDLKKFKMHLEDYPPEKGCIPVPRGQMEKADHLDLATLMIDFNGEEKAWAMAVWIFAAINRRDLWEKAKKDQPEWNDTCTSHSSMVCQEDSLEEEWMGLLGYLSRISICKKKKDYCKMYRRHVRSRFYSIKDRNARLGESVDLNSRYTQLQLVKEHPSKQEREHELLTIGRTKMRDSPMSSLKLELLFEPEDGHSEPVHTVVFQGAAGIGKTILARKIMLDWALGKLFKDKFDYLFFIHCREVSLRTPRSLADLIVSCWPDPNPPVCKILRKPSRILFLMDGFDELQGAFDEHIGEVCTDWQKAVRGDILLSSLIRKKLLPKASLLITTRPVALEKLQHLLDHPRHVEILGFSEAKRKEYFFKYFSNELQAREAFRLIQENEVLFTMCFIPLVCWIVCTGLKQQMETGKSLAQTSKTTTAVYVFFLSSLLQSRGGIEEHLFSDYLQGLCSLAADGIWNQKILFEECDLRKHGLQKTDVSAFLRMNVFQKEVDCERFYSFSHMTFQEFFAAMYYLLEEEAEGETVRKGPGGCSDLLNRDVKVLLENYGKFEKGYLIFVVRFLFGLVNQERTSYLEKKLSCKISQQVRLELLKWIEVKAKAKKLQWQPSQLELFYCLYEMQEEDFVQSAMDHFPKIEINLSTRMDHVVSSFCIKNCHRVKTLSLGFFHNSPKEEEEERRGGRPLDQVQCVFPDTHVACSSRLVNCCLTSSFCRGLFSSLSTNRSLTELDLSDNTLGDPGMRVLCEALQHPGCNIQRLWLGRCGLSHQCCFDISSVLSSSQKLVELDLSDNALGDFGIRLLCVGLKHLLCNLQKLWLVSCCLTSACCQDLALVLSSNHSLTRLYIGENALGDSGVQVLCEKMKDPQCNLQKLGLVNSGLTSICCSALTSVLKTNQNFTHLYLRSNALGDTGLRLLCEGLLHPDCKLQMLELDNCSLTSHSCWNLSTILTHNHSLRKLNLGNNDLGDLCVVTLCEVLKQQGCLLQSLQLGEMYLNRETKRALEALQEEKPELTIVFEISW

Mus musculus [2] = assay: (§1) Effect on cognition activity in wild type C57BL/6 mouse assessed as decrease in time spent in goal quadran at 100 mg/kg, ip administered as single daily dose at 5 times per week for first 1 week followed by oral administration as single daily dose at 5 times per week for next 7 weeks by Morris water maze test relative to control; type: ADME, organism-based; conditions: in vivo
Procedure, shortened: (§2)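 APP/PS1 female transgenic mice (B6C3-Tg APPswe/PSEN1dE9) and matching WT females, randomized at 7 months (WT vehicle n=4, treated n=6; Tg vehicle n=5, treated n=7). Daily i.p. (10% DMSO with PEG-100) for 5 days, then oral (2% DMSO in corn oil) once daily weekdays for 7 weeks. Afterwards tested by novel object recognition (discrimination index) and Morris water maze (4-day fixed-platform latency trials, then probe trial).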

Mus musculus [3] = assay: Cardioprotective activity in 75 mins coronary artery ligated I/R AMI ICR mouse model assessed as reduction in infract size at 30 mg/kg, po measured at 24 hrs post surgery by TTC-staining based assay; type: functional, organism-based
Procedure, shortened: (§3)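 ICR mice (8-12 weeks) were anesthetized with pentobarbital (50-70 mg/kg) and intubated, then underwent left thoracotomy and pericardiectomy. The proximal left coronary artery was ligated for 30 min or 75 min and released. Compound or vehicle was given at 0.1 mL, with n=6 per group. At 24 h after ischemia, viable myocardium was stained with TTC to measure infarct size.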

Mus musculus [4] = assay: as §1, with “Cognition enhancement” for “Effect on cognition”, “double APP/PS1 transgenic Alzheimer's disease” for “wild type”, “mouse model” for “mouse”, “latency to find” for “time spent in”, “platform” for “quadran”; type: functional, organism-based; procedure, shortened: as §2
Mus musculus [5] = assay: Cardioprotective activity in 30 mins coronary artery ligated I/R AMI ICR mouse model assessed as reduction in infract size at 30 mg/kg, po measured at 24 hrs post surgery by TTC-staining based assay; type: functional, organism-based; procedure, shortened: as §3
Mus musculus [6] = assay: Cardioprotective activity in 30 mins coronary artery ligated I/R AMI ICR mouse model assessed as reduction in troponin-1 levels at 30 mg/kg, po measured at 24 hrs post surgery by ELISA; type: functional, organism-based
Procedure, shortened: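 ICR mice (8-12 weeks) under pentobarbital anaesthesia, intubated; left thoracotomy, pericardiectomy, proximal left coronary artery ligated 30 min then released. Compound or matched vehicle (0.1mL), n=6 per group.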

Mus musculus [7] = assay: (§4) Cognition enhancement activity in double APP/PS1 transgenic Alzheimer's disease C57BL/6 mouse model assessed as discrimination index at 100 mg/kg, ip administered as single daily dose at 5 times per week for first 1 week followed by oral administration as single daily dose at 5 times per week for next 7 weeks by novel object recognition test relative to control; type: functional; procedure, shortened: as §2
Mus musculus [8] = assay: as §4, with “increase in time spent in goal quadran” for “discrimination index”, “Morris water maze” for “novel object recognition”; type: functional, organism-based; procedure, shortened: as §2
Mus musculus [9] = assay: In-vivo inhibition of NLRP3 inflammasome in C57BL/6 mouse assessed as reduction in LPS-induced IL-1beta levels at 0.5 mg/kg, ip pre-treated for 1 hr followed by LPS stimulation for 2.5 hrs by ELISA; type: functional, organism-based
Procedure, shortened: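 C57BL/6 mice dosed with compound or vehicle, then 1 h later given LPS 20 mg/kg i.p. (PBS control). Serum IL-1β measured by ELISA 2.5 h after LPS.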

[10] = target: T1, NACHT, LRR and PYD domains-containing protein 3; assay: Inhibition of NLRP3 in mouse BMDM assessed as reduction in LPS-stimulated IL-1beta levels pre-incubated with LPS for 4.5 hrs followed by incubation for 30 mins in presence of ATP and measured after 30 mins by ELISA; type: cell-based
Procedure, shortened: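 J774A.1 cells (DMEM, 10% FBS; 1 × 10⁵/well, plated 24 h) or bone marrow derived macrophages primed with E. coli 0111:B4 LPS (final 1 µg/mL) for 4.5 h. Compound and ATP (5 mM) then added together for 30 min. Supernatant IL-1β by mouse ELISA.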

[11] = target: NACHT, LRR and PYD domains-containing protein 3 (Mus musculus) (UniProt Q8R4B8); assay: Ratio of IC50 for LPS/ATP-induced NLRP3-mediated IL1beta release in mouse J774A.1 cells to IC50 for LPS/ATP-induced NLRP3-mediated IL1beta release in mouse BMDM; type: cell-based
Sequence of NACHT, LRR and PYD domains-containing protein 3 (Mus musculus) (Q8R4B8 whole entry, the tested form may be a part): as above

Compound	IC50 [1] [nM]	other results
COc1ccc(Cl)cc1C(=O)NCCc1ccc(S(=O)(=O)NCc2ccc(O)cc2)cc1	630	–
CNS(=O)(=O)c1ccc(CCNC(=O)c2c(Cl)cccc2OC)cc1	44400	–
CNS(=O)(=O)c1ccc(CCNC(=O)c2cc(Cl)ccc2OC)cc1	–	Activity (Mus musculus [2]): Non-Toxic; Activity (Mus musculus [3]): Active; Activity (Mus musculus [4]): Active; Activity (Mus musculus [5]): Active; Activity (Mus musculus [6]): Active; Activity (Mus musculus [7]): <50%; Activity (Mus musculus [8]): Active
CNS(=O)(=O)c1ccc(CCNC(=O)c2ccccc2)cc1	147000	–
CCN(CC)S(=O)(=O)c1ccc(CCNC(=O)c2cc(Cl)ccc2OC)cc1	2010	–
CNS(=O)(=O)c1ccc(CCNC(=O)c2ccccc2OC)cc1	17100	–
COc1ccc(Cl)cc1C(=O)NCCc1ccc(S(=O)(=O)N2CCCCC2)cc1	5010	–
COc1ccc(Cl)cc1C(=O)NCCc1ccc(S(=O)(=O)Nc2ccccc2)cc1	2080	–
CNS(=O)(=O)c1ccc(CCNC(=O)c2cccc(Cl)c2)cc1	13400	–
COc1ccc(Cl)cc1C(=O)NCCc1ccc(S(=O)(=O)NCc2ccccc2)cc1	1310	–
CCCNS(=O)(=O)c1ccc(CCNC(=O)c2cc(Cl)ccc2OC)cc1	1640	–
CCCN(CCC)S(=O)(=O)c1ccc(CCNC(=O)c2cc(Cl)ccc2OC)cc1	1400	–
CNS(=O)(=O)c1ccc(CCNC(=O)c2cc(Cl)ccc2O)cc1	10500	–
COc1ccc(Cl)cc1C(=O)NCCc1ccc(S(=O)(=O)N2CCCC2)cc1	3530	–
COc1ccc(Cl)cc1C(=O)NCCc1ccc(S(=O)(=O)NCCc2ccccc2)cc1	810	–
COc1ccc(Cl)cc1C(=O)NCCc1ccc(S(=O)(=O)N2CCOCC2)cc1	3440	–
COc1ccc(Cl)cc1C(=O)NCCc1ccc(S(=O)(=O)N2CCNCC2)cc1	3400	–
COc1ccc(Cl)cc1C(=O)NCCc1ccc(S(=O)(=O)NCc2ccc(Cl)cc2)cc1	1500	–
CCCCN(CCCC)S(=O)(=O)c1ccc(CCNC(=O)c2cc(Cl)ccc2OC)cc1	550	inhibition (Mus musculus [9]): Active; IC50 [10]: 120 nM; Ratio IC50 [11]: 4
COc1ccc(CNS(=O)(=O)c2ccc(CCNC(=O)c3cc(Cl)ccc3OC)cc2)cc1	420	inhibition (Mus musculus [9]): Active; IC50 [10]: 360 nM
CNS(=O)(=O)c1ccc(CCCCNC(=O)c2cc(Cl)ccc2OC)cc1	1740	–
CNS(=O)(=O)c1ccc(CCNC(=O)c2ccc(Cl)cc2OC)cc1	18000	–
COc1ccc(Cl)cc1C(=O)NCCc1ccc(S(=O)(=O)NCc2ccc(C(F)(F)F)cc2)cc1	1900	–
CNS(=O)(=O)c1ccc(CCCNC(=O)c2cc(Cl)ccc2OC)cc1	2030	–
CNS(=O)(=O)c1ccc(CCNC(=O)c2cc(Cl)cc(OC)c2)cc1	5830	–
CNS(=O)(=O)c1ccc(CCNC(=O)c2ccc(OC)c(Cl)c2)cc1	32800	–
CCCCNS(=O)(=O)c1ccc(CCNC(=O)c2cc(Cl)ccc2OC)cc1	970	–
CNS(=O)(=O)c1ccc(CCNC(=O)c2cccc(Cl)c2OC)cc1	31800	–
COc1ccc(Cl)cc1C(=O)NCCc1ccc(S(=O)(=O)N2CCC2)cc1	1660	–
